High-throughput results from PubChem.
The list is not random: actives were taken first. Their share in the collection is about 3.1%.
KCNK9 inh: human KCNK9 channel inhibition | Q9NPC2 | HEK293 KCNK9, FluxOR thallium flux fluorescence; hits give low values | B-score at 10 µM | AID 488922 | actives 1.2% (n = 310,000);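 active = ratio B-score over 3 SD below the library mean, with starting fluorescence within 5 SD of its mean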;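 note: negative B-score means less thallium flux so channel inhibition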
KCNK3 inh: human KCNK3 channel inhibition, primary screen; O14649; CHO-KCNK3 thallium flux, FluxOR fluorescence; hits give low values; B-score at 10 µM; actives 0.84% (n = 340,000); AID 602410;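 active = B-score under library mean minus 4 SD, starting fluorescence ratio at most library mean plus 5 SD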;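 note: more negative B-score means stronger inhibition of thallium flux through KCNK3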
KCNQ1 act: potentiators or activators of human KCNQ1 potassium channel. P51787. CHO-K1 KCNQ1, thallium flux FluxOR fluorescence; hits give high values. B-score at 10 µM. actives 0.35% (n = 310,000);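 active = fluorescence ratio B-score, a plate-corrected score, at least three library SD, with initial intensity B-score within 5 SD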
Target sequence (P51787 whole entry, looked up): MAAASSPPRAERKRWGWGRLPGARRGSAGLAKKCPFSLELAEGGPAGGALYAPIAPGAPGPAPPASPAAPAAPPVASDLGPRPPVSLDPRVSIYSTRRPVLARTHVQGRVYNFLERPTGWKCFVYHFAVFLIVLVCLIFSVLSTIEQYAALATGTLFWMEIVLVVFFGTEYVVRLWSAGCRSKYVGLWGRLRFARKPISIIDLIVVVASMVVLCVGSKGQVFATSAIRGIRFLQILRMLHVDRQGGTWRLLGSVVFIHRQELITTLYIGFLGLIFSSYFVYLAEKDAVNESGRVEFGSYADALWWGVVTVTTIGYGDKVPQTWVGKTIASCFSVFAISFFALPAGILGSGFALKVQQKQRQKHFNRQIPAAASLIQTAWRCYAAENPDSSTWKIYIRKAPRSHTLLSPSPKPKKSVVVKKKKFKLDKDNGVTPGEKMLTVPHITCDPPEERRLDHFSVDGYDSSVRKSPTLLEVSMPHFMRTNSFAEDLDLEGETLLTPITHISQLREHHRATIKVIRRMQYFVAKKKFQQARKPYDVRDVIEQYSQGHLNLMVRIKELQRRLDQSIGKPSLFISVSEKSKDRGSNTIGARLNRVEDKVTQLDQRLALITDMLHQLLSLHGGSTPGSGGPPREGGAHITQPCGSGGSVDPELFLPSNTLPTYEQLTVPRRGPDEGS
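System: Stable KCNQ1 CHO-K1 line | Incubation: 90 min dye loading and 20 min compound exposure, both at room temperature | Measure: Ratio B score | Medium: Assay buffer for compound exposure, DMSO matched across wells | Compound dosing: Single-concentration screen | Probe or stimulus: K+/Tl+ depolarizing stimulus | Measured by: Kinetic FluxOR fluorescence, 10 s baseline plus 110 s post-stimulus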
KCNQ1 block: human KCNQ1 channel inhibition | CHO-K1 KCNQ1, FluxOR thallium flux fluorescence; hits give high values | B-score at 10 µM | actives 1.3% (n = 310,000);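 active = compounds whose thallium flux B-score, printed positive for inhibition, exceeds three library SD while starting fluorescence stays within three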;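 note: channel opened by potassium depolarization with thallium stimulus after 20 min compound exposure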
hERG rescue: hERG (human) protection from proarrhythmic block. Q12809. CHO-hERG, FluxOR thallium flux, dofetilide IC70 present. activation (rescue from dofetilide block), less the hit threshold, % at 10 µM. actives 0.51% (n = 310,000). AID 1511;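 active = activation above the mean of controls blocked by dofetilide plus 5 SD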;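 note: thallium influx through hERG after potassium depolarization seen as dye fluorescence rise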
KCNK3 inh conf: human KCNK3 channel inhibition, confirmation assay | shares compounds with KCNK3 inh | CHO-KCNK3 thallium flux, FluxOR fluorescence; 0% buffer, 100% carvedilol maximal block | ratio percent of control, % at 10 µM | actives 99% (n = 2,400);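 active = ratio percent of control, averaged over triplicates, above buffer control mean plus 5 SD, cut at about 64% in these data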;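 note: ratio is the fluorescence rise from min to max over baseline after thallium stimulus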
KCNK3 uninduced: activity in cells without induced KCNK3 expression; shares compounds with KCNK3 inh; non-induced KCNK3 parental cells, FluxOR thallium flux; hits give low values; thallium flux ratio (lower = more inhibition) at 10 µM; actives 40% (n = 2,400); AID 651747;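 active = thallium flux ratio, averaged over three wells, more than 5 SD below the buffer control mean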;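 note: host cells are CHO cells without KCNK3 induction; ratio is peak minus trough fluorescence over baseline then normalized to buffer controls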
Numbers without * were called inactive; i = inactive; · = not tested or not shown.

SMILES	KCNK9 inh	KCNK3 inh	KCNQ1 act	KCNQ1 block	hERG rescue	KCNK3 inh conf	KCNK3 uninduced
CC1CN(C(=O)COC(=O)c2ccccc2O)CC(C)O1 (centres undefined)	i	i	i	i	0	·	·
COc1ccc2nc(Nc3nc(CSc4nnnn4-c4ccccc4)cc(=O)[nH]3)nc(C)c2c1	i	i	i	i	-17	·	·
COc1ccccc1NC(=O)Nc1nn(C)c2cccc(N(C)C)c12	i	-9.3*	i	i	-4	92*	i
O=S(=O)(NCc1ccc(F)cc1)c1ccc(Br)cc1Br	·	i	·	·	·	·	·
COc1ccccc1NC(=O)C(C)N(C)Cc1ccc(Cl)s1 (centres undefined)	-6.9*	i	i	i	-8	107*	0.16*
Cc1nnc(SCc2nnc(-c3cccs3)o2)s1	i	i	i	i	-12	·	·
CCC(C)n1c(/C=C/c2ccccc2)nc2ccccc21 (centres undefined)	i	-9.8*	i	i	-19	88*	i
CN(C)N1C(N)=C(C#N)C(c2cccs2)C2=C1CCCC2=O (centres undefined)	i	i	i	i	-6	·	·
Cc1cccc(Nc2cc(C)c3c(O)cccc3n2)c1C	i	-9.7*	i	i	-28	111*	i
Nc1cc(S(=O)(=O)N2CCCCC2)ccc1Oc1ccc(Cl)cc1	i	-9*	i	i	-23	112*	i
CN(c1ccccc1)S(=O)(=O)c1cccc(NC(=O)c2ccc3ncsc3c2)c1	-7.1*	-9.5*	i	i	-14	130*	0.14*
O=C(NNC(=S)NCc1ccccc1)c1ccccc1OC(F)F	i	i	i	i	-7	·	·
ClCc1nc2ccccc2c2ccccc12	i	i	i	i	-10	·	·
CC1CCC(C(C)C)C(OC(=O)CSc2nnc(N)s2)C1 (centres undefined)	i	-9.7*	i	i	-8	110*	i
O=C(N/N=C/c1cccc(Oc2ccccc2)c1)c1cccc(O)c1	i	-13*	i	i	-27	131*	0.12*
Cc1c(Nc2cc(Cl)c3nonc3c2[N+](=O)[O-])c(=O)n(-c2ccccc2)n1C	·	-18*	·	·	·	145*	0.096*
CC(C)N1CCN(Cc2ccc(C#CCCO)cc2)CC1CCO (centres undefined)	i	i	i	i	-8	·	·
C=CCN1C(=O)C(=O)N(CC(=O)NCC(=O)Nc2ccc(F)c(F)c2F)C1=O	·	i	·	·	·	·	·
COc1ccc(-c2c(C)nn3c(N4CCCCCC4)cc(C)nc23)cc1OC	i	i	i	i	-16	·	·
O=C(NCc1ccc(F)cc1)C1CCCN(C(=O)NCc2ccccc2)C1 (centres undefined)	i	i	i	i	-4	·	·
CCOC(=O)c1c(NC(=O)COC(=O)C2CC2C)sc(C)c1C (centres undefined)	-8.1*	-10*	i	i	-15	110*	i
Fc1ccccc1N1CCN(CCCc2ccccc2)CC1	i	i	i	i	-10	·	·
OC1(c2ccc(OC(F)F)cc2)CSC(=Nc2cccnc2)N1Cc1ccco1 (centres undefined)	i	-11*	i	i	-34	97*	i
CCOC(=O)c1cc2ccc3ccccc3c2s1	i	-9.8*	i	i	-2	99*	i
CCOC(=O)c1nn(C23CC4CC(CC(C4)C2)C3)c2c1C(=O)N(c1ccc(C)cc1)C2=O	i	i	i	i	-7	·	·
SMILES	KCNK9 inh	KCNK3 inh	KCNQ1 act	KCNQ1 block	hERG rescue	KCNK3 inh conf	KCNK3 uninduced
CN(C)Cc1c(OC(=O)c2ccc(N)cc2)ccc2ccccc12	·	i	·	·	·	·	·
CCN(CC)S(=O)(=O)c1ccc(N2CCOCC2)c(NC(=O)Cc2ccc(Cl)cc2)c1	i	i	i	i	-10	·	·
COc1ccc(-c2csc3nc(-c4cccnc4)nc(Cl)c23)cc1OC	i	-8.7*	i	i	-15	101*	0.15*
COc1ccc(Cn2c(/C=C/c3ccccc3)nc3ccccc32)cc1	-6.8*	-9.5*	i	i	-8	101*	0.15*
Oc1ccc(N=Nc2n[nH]c(-c3ccccc3)n2)cc1	i	i	i	i	-7	·	·
CCc1ccc(N2C(=O)C(Cl)=C(N3CCCCCC3)C2=O)cc1	-7.1*	i	i	i	-7	117*	0.15*
COc1ccc(Cl)cc1C(=O)NCCCSc1ccccc1	i	-9.2*	i	i	-7	112*	0.16*
CC1(C)C(CSc2nc3ccccc3[nH]2)C1(Cl)Cl (centres undefined)	i	i	i	i	-6	·	·
O=C(C(=O)N1CCN(c2cccc(Cl)c2)CC1)c1cn(CC(=O)N2CCOCC2)c2ccccc12	i	i	i	i	-8	·	·
COc1ccc(C(=O)Nc2ccnn2C2CCN(C(=O)c3cccnc3)CC2)cc1	i	i	i	i	-10	·	·
CSc1ncc(Cl)c(C(=O)Nc2cccc(Cl)c2)n1	i	i	i	i	-3	·	·
Cc1ccc(-c2cc(C(=O)Nc3cccnc3)c3ccccc3n2)s1	i	-12*	i	i	-26	100*	0.13*
O=C(Nc1ccc(Cl)cc1)N(Cc1cccs1)Cc1cccs1	i	-12*	i	i	-4	130*	i
Cc1cccc2cc(CN(Cc3ccco3)C(=O)Nc3cccc(C#N)c3)c(Cl)nc12	i	-9.3*	i	6*	-11	122*	0.14*
Fc1ccc(-c2cnc(-c3cccs3)o2)cc1	i	-9.6*	i	i	-5	93*	0.15*
Brc1ccc(-c2noc(COc3ccc4ccccc4c3)n2)o1	i	-9.1*	i	i	-12	102*	i
CCOc1ccc(NC(=O)CN2C(=O)NC(C)(c3ccc(OC(F)F)cc3)C2=O)cc1 (centres undefined)	i	i	i	i	-4	·	·
CCN(CC)c1ccc(C=Nc2ccccc2C)c(O)c1	i	i	i	i	-9	·	·
CN1CCN(C2Cc3cc(Cl)ccc3Sc3cc(F)ccc32)CC1 (centres undefined)	i	-10*	i	i	-13	144*	i
Cc1ccc(C)c(Nc2cc(C(=O)NCc3cccnc3)c3ccccc3n2)c1	-7.9*	-8.9*	i	i	-16	87*	i
